In PMC10951978 (RSC Advances, 2024):
Where two headings read alike, the source gives them in different places.

What was measured:
[1] = test system: MV411; test: CCK8 antiproliferative assay, MV411; format: cell-based, human; details: read-out: Antiproliferative activity (IC50/μM) MV411; MV411, CCK8, 48 h, means ± SD, n = 3
[2] = test system: Kasumi-1; test: CCK8 antiproliferative assay, Kasumi-1; format: cell-based, human; details: read-out: Antiproliferative activity (IC50/μM) Kasumi-1; Kasumi-1, CCK8, 48 h, means ± SD, n = 3
[3] = test system: K562; test: CCK8 antiproliferative assay, K562; format: cell-based, human; details: read-out: Antiproliferative activity (IC50/μM) K562
[4] = test system: KU812; test: CCK8 antiproliferative assay, KU812; format: cell-based, human; details: read-out: Antiproliferative activity (IC50/μM) KU812
[5] = test system: CCRF-CEM; test: CCK8 antiproliferative assay, CCRF-CEM; format: cell-based, human; details: read-out: Antiproliferative activity (IC50/μM) CCRF-CEM, CCK8, 48 h, means ± SD, n = 3
[6] = molecular target: T1, HDAC10 (Homo sapiens, UniProt Q969S8); test: HDAC isoform inhibitory activity; format: biochemical
T1 sequence (Q969S8 1-669): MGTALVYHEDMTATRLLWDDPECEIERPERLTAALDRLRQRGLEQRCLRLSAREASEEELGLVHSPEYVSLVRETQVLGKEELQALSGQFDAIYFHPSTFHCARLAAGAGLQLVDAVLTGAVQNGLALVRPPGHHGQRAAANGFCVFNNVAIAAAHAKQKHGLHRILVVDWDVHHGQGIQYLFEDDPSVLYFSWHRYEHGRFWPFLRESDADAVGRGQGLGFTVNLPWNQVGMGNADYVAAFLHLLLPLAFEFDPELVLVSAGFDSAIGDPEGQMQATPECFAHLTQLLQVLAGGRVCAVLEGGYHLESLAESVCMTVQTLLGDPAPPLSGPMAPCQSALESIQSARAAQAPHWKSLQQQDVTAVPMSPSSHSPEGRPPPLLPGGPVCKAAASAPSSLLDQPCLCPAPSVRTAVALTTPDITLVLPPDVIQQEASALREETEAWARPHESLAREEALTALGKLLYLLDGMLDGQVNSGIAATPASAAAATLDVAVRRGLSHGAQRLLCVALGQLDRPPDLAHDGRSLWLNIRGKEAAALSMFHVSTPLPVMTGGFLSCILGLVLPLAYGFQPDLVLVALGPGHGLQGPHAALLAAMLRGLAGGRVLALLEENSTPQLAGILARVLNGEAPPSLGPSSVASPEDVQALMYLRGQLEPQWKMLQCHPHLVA

[7] = molecular target: HDAC3 (Homo sapiens, UniProt O15379); test: HDAC isoform inhibitory activity; format: biochemical
[8] = molecular target: HDAC1 (Homo sapiens, UniProt Q13547); test: HDAC isoform inhibitory activity; format: biochemical
[9] = molecular target: HDAC2 (Homo sapiens, UniProt Q92769); test: HDAC isoform inhibitory activity; format: biochemical
[10] = test system: acetylated H3; test: Western blotting of H3 and acetylated H3; format: cell-based, human; details: MV411, 0.25, 0.5 and 1.0 μM, 48 hours
[11] = test system: MV411 cells; test: Annexin V-FITC/PI apoptosis assay by flow cytometry; format: cell-based, human; details: 48 hours
How it was run: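 MV411 cells seeded at 5 × 10^5 per well and held 24 h at 37 °C, 5% CO2. Test compound was then added at 0, 0.25, 0.5 and 1.0 μM for a further 48 h. Cells were harvested, washed in annexin-binding buffer, stained with annexin V-FITC and PI for 15 min at 37 °C, and analysed by flow cytometry.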

[12] = K562, CCK8, 48 h, means ± SD, n = 3
[13] = KU812, CCK8, 48 h, means ± SD, n = 3

Sequence of HDAC2 (Q92769 whole entry, canonical isoform): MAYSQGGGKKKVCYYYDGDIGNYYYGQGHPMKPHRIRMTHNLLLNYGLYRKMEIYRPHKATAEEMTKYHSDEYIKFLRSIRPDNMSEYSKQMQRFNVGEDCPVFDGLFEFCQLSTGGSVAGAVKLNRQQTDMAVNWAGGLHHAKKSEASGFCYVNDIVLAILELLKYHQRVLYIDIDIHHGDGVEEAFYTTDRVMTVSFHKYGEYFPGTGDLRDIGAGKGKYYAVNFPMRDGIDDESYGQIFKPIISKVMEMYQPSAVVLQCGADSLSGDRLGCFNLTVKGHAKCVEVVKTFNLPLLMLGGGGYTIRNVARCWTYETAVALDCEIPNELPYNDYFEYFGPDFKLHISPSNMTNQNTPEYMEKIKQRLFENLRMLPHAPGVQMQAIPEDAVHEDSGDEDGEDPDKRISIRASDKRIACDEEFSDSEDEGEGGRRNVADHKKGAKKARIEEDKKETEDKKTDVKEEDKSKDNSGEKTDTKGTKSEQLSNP
Sequence of HDAC1 (Q13547 whole entry, canonical isoform): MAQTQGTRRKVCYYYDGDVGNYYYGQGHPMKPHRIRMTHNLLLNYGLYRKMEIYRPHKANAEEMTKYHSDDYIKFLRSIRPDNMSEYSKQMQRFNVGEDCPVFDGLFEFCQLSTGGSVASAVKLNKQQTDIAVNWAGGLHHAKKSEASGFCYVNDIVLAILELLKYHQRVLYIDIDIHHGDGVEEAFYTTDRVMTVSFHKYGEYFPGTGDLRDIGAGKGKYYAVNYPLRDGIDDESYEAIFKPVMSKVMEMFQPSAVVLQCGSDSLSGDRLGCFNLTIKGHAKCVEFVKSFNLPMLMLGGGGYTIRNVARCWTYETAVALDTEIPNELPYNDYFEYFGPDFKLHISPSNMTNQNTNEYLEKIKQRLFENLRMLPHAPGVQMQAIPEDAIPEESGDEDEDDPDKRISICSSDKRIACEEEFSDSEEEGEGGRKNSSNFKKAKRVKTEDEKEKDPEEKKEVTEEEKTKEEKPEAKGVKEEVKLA
Sequence of HDAC3 (O15379 whole entry, canonical isoform): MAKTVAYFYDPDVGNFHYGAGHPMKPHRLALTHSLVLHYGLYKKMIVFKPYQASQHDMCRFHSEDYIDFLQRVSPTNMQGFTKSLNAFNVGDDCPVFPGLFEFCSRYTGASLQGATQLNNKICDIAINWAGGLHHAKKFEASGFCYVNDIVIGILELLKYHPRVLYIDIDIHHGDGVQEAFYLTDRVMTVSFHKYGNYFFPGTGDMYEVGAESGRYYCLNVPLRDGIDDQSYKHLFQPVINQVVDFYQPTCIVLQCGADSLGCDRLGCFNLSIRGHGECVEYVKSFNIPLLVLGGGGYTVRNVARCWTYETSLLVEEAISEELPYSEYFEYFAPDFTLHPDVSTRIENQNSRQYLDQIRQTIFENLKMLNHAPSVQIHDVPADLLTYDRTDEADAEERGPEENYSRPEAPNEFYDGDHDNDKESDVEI
Sequence of HDAC3 (Q9Y618 395-489 partner limits assumed): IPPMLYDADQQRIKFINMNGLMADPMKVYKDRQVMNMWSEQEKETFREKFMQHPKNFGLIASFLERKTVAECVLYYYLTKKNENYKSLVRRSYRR

Row | Compound | IC50 ([3]; Homo sapiens, K562, 48 h) [µM] | IC50 ([4]; Homo sapiens, KU812, 48 h) [µM] | further results
1 | 4-(2-(4-(((3R,4R)-4-(3,4-Dimethoxybenzyl)-2-oxotetrahydrofuran-3-yl)methyl)-2-methoxyphenoxy)acetamido)-N-hydroxybenzamide [B6] |  |  | IC50 [1]: > 5 µM; IC50 [2]: > 5 µM; IC50 [3, 12]: > 5 µM; IC50 [4, 13]: > 5 µM; IC50 [5]: > 5 µM
2 | 4-(4-(((3R,4R)-4-(3,4-Dimethoxybenzyl)-2-oxotetrahydrofuran-3-yl)methyl)-2-methoxyphenoxy)-N-hydroxypentanamide [A1] |  |  | IC50 [1]: > 5 µM; IC50 [2]: > 5 µM; IC50 [3, 12]: > 5 µM; IC50 [4, 13]: > 5 µM; IC50 [5]: > 5 µM
3 | COc1ccc(C[C@H]2COC(=O)[C@@H]2Cc2ccc(OCC(=O)NCC(=O)Nc3ccccc3N)c(OC)c2)cc1OC [B1, N-(2-Aminophenyl)-2-(2-(4-(((3R,4R)-4-(3,4-dimethoxybenzyl)-2-oxotetrahydrofuran-3-yl)methyl)-2-methoxyphenoxy)acetamido)acetamide] | > 5 | > 5 | 
4 | COc1ccc(C[C@H]2COC(=O)[C@@H]2Cc2ccc(OCC(=O)NCCC(=O)Nc3ccccc3N)c(OC)c2)cc1OC [B2, N-(2-Aminophenyl)-3-(2-(4-(((3R,4R)-4-(3,4-dimethoxybenzyl)-2-oxotetrahydrofuran-3-yl)methyl)-2-methoxyphenoxy)acetamido)propanamide] | > 5 | > 5 | 
5 | COc1ccc(C[C@H]2COC(=O)[C@@H]2Cc2ccc(OCC(=O)NCCCCC(=O)Nc3ccccc3N)c(OC)c2)cc1OC [B4, N-(2-Aminophenyl)-5-(2-(4-(((3R,4R)-4-(3,4-dimethoxybenzyl)-2-oxotetrahydrofuran-3-yl)methyl)-2-methoxyphenoxy)acetamido)pentanamide] | > 5 | > 5 | 
6 | COc1ccc(C[C@H]2COC(=O)[C@@H]2Cc2ccc(OCc3cn(CC(=O)Nc4ccccc4N)nn3)c(OC)c2)cc1OC [B8, N-(2-Aminophenyl)-2-(4-((4-(((3R,4R)-4-(3,4-dimethoxybenzyl)-2-oxotetrahydrofuran-3-yl)methyl)-2-methoxyphenoxy)methyl)-1H-1,2,3-triazol-1-yl)acetamide] | > 5 | > 5 | 
7 | N-(2-Aminophenyl)-5-(2-(4-(((3R,4R)-4-(3,4-dimethoxybenzyl)-2-oxotetrahydrofuran-3-yl)methyl)-2-methoxyphenoxy)acetamido)pentanamide [B5] |  |  | IC50 [1]: > 5 µM; IC50 [2]: > 5 µM; IC50 [3, 12]: > 5 µM; IC50 [4, 13]: > 5 µM; IC50 [5]: > 5 µM

The next lines start with results.

Row | IC50 ([3]; Homo sapiens, K562, 48 h) [µM] | Compound | IC50 ([4]; Homo sapiens, KU812, 48 h) [µM] | further results
8 | > 5 | COc1ccc(C[C@H]2COC(=O)[C@@H]2Cc2ccc(OCCCCC(=O)NO)c(OC)c2)cc1OC [A2, 5-(4-(((3R,4R)-4-(3,4-Dimethoxybenzyl)-2-oxotetrahydrofuran-3-yl)methyl)-2-methoxyphenoxy)-N-hydroxypentanamide] | > 5 | 
9 | 2.12 ± 0.12 | COc1ccc(C[C@H]2COC(=O)[C@@H]2Cc2ccc(OCCCCCC(=O)NO)c(OC)c2)cc1OC [A3, 6-(4-(((3R,4R)-4-(3,4-Dimethoxybenzyl)-2-oxotetrahydrofuran-3-yl)methyl)-2-methoxyphenoxy)-N-hydroxyhexanamide] | 3.88 ± 1.06 | 
10 | 1.19 ± 0.25 | COc1ccc(C[C@H]2COC(=O)[C@@H]2Cc2ccc(OCCCCCCC(=O)NO)c(OC)c2)cc1OC [A4, 7-(4-(((3R,4R)-4-(3,4-Dimethoxybenzyl)-2-oxotetrahydrofuran-3-yl)methyl)-2-methoxyphenoxy)-N-hydroxyheptanamide] | 1.41 ± 0.75 | 
11 | > 5 | COc1ccc(C[C@H]2COC(=O)[C@@H]2Cc2ccc(OCC(=O)N3CCC(C(=O)NO)CC3)c(OC)c2)cc1OC [A8, 1-(2-(4-(((3R,4R)-4-(3,4-Dimethoxybenzyl)-2-oxotetrahydrofuran-3-yl)methyl)-2-methoxyphenoxy)acetyl)-N-hydroxypiperidine-4-carboxamide] | > 5 | 
12 | > 5 | COc1ccc(C[C@H]2COC(=O)[C@@H]2Cc2ccc(OCc3cn(CC(=O)NO)nn3)c(OC)c2)cc1OC [A10, 2-(4-((4-(((3R,4R)-4-(3,4-Dimethoxybenzyl)-2-oxotetrahydrofuran-3-yl)methyl)-2-methoxyphenoxy)methyl)-1H-1,2,3-triazol-1-yl)-N-hydroxyacetamide] | > 5 | 
13 | 24.2 ± 3.12 | COc1cc(C[C@H]2C(=O)OC[C@@H]2Cc2ccc(OC)c(OC)c2)ccc1O [Arctigenin, reference compound] | > 30 | IC50 [1]: 4.27 ± 1.68 µM
14 | 1.96 ± 0.19 | COc1ccc(C[C@H]2COC(=O)[C@@H]2Cc2ccc(OCC(=O)Nc3ccc(C(=O)Nc4ccccc4N)cc3)c(OC)c2)cc1OC [B7, N-(2-Aminophenyl)-4-(2-(4-(((3R,4R)-4-(3,4-dimethoxybenzyl)-2-oxotetrahydrofuran-3-yl)methyl)-2-methoxyphenoxy)acetamido)benzamide] | 2.09 ± 0.31 | IC50 [6]: 1.75 µM; IC50 [7]: 0.299 µM; IC50 [8]: 0.261 µM; IC50 [9]: 0.131 µM; level of acetylated H3 (western blot) [10]: significantly increased the level of acetylated H3; overall proportion of apoptotic cells (Q1-UR + Q1-LR) ([11]; MV411, 0.5 μM): 37.90%; overall proportion of apoptotic cells (Q1-UR + Q1-LR) ([11]; MV411, 1.0 μM): 77.00%; overall proportion of apoptotic cells (Q1-UR + Q1-LR) ([11]; MV411, lowest concentration (printed 0.25 μM and 0.1 μM)): 21.84%
15 | 2.68 ± 0.65 | Nc1cc(F)ccc1NC(=O)c1ccc(CNC(=O)/C=C/c2cccnc2)cc1 [Tucidinostat, tucidinostat, reference compound] | 4.26 ± 0.48 | 
